Test [1] concerns Rattus norvegicus. The test can be described thus: Percent inhibition of the Angiotensin-II (0.1micro g/kg, iv) induced pressor response after 7 hours of administration (10 mg/kg po) in rats. It counts as functional. The essentials: (§1)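 Conscious male Sprague-Dawley rats dosed orally with test compound; pressor response to AII challenge (0.1 µg/kg iv) measured at 3 and 7 h after dosing and expressed as percent inhibition. Duplicate experiments, with n = 3 for some compounds; variation in % inhibition under 30%.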

The target of test [2] is T1, Type-1 angiotensin II receptor (Bos taurus, UniProt P25104).
T1 sequence (P25104 whole entry): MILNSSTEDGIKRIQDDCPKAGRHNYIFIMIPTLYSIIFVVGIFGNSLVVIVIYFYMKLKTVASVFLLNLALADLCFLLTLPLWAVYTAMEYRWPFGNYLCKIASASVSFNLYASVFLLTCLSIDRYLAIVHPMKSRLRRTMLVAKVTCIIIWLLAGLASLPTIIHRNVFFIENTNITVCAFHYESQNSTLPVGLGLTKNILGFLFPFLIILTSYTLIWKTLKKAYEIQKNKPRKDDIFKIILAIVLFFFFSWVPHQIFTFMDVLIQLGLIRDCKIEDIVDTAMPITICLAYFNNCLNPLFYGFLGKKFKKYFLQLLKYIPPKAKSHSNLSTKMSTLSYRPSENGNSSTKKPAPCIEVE
The test can be described thus: Inhibition of specific binding of [125 I ] Angiotensin-II (0.2 nM) to bovine adrenal cortex. It counts as tissue-based.

Test [3] has as its system Rattus norvegicus. Nature of the test: Percent inhibition of the Angiotensin-II (0.1ug/kg, iv) induced pressor response after 3 hours of administration (10 mg/kg po) in rats. It counts as functional. A digest of the protocol:
as §1

The species entered for a further test is Oryctolagus cuniculus. Nature of the test: Concentration required for inhibition of Angiotensin-II induced rabbit aorta strips contraction. It is filed as functional. A digest of the protocol:
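Isolated rabbit aortic strips contracted with AII (10 nM); test compound inhibition measured from concentration-inhibition curves, n = 6-8; IC50 is the concentration halving the AII-induced contraction.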

For test [4], the system named is Rattus norvegicus. Nature of the test: Percent inhibition of the Angiotensin-II (0.1ug/kg, iv) induced pressor response after 7 hours of administration (3 mg/kg po) in rats. It counts as functional. A digest of the protocol:
as §1

Test [5] deals with T2, Angiotensin II receptor (Rattus norvegicus) (UniProt P29089+P25095+P35351). The test can be described thus: Percent inhibition of the Angiotensin-II (0.1ug/kg, iv) induced pressor response after 3 hours of administration (3 mg/kg po) in rats. It counts as functional, organism-based. A digest of the protocol: as §1
Test [6] deals with T2, Angiotensin II receptor (Rattus norvegicus). The test can be described thus: Percent inhibition of the Angiotensin-II (0.1ug/kg, iv) induced pressor response after 3 hours of administration (1 mg/kg po) in rats. It counts as functional, organism-based. The essentials:
as §1

Test [7] deals with Rattus norvegicus. Nature of the test: Percent inhibition of the Angiotensin-II (0.1micro g/kg, iv) induced pressor response after 7 hours of administration (1 mg/kg po) in rats. It is filed as functional. A digest of the protocol: as §1
For test [8], the system named is Rattus norvegicus. The test can be described thus: (§2) Percent inhibition of the Angiotensin-II (0.1micro g/kg, iv) induced pressor response after 7 hours of administration (3 mg/kg po) in rats. It is filed as functional. A digest of the protocol:
as §1

For test [9], the system named is Rattus norvegicus. Nature of the test: Percent inhibition of the Angiotensin-II (0.1micro g/kg, iv) induced pressor response after 7 hours of administration (1 mg/kg po) in rats. It is filed as functional. The essentials:
as §1

Test [10] has as its target T2, Angiotensin II receptor (Rattus norvegicus). The description is as §2. It counts as functional, organism-based. The essentials:
as §1

The subject of test [11] is Rattus norvegicus. Nature of the test: Percent inhibition of the Angiotensin-II (0.1 micro g/kg, iv) induced pressor response after 7 hours of administration (1 mg/kg po) in rats. It is filed as functional. The essentials:
as §1

Test [12] addresses T2, Angiotensin II receptor (Rattus norvegicus). The test can be described thus: Percent inhibition of the Angiotensin-II (0.1ug/kg, iv) induced pressor response after 7 hours of administration (1 mg/kg po) in rats. It counts as functional, organism-based. A digest of the protocol:
as §1

Test [13] deals with Rattus norvegicus. Nature of the test: Percent inhibition of the Angiotensin-II (0.1 micro g/kg, iv) induced pressor response after 3 hours of administration (3 mg/kg po) in rats. It is filed as functional. A digest of the protocol:
as §1

In test [14] the test system is Rattus norvegicus. The test can be described thus: Percent inhibition of the Angiotensin-II (0.1micro g/kg, iv) induced pressor response after 3 hours of administration (10 mg/kg po) in rats. It counts as functional. A digest of the protocol: as §1
Test [15] deals with Rattus norvegicus. Nature of the test: Percent inhibition of the Angiotensin-II (0.1micro g/kg, iv) induced pressor response after 7 hours of administration (1 mg/kg po) in rat. It counts as functional. A digest of the protocol: as §1

SMILES strings stand for the structures.

Usually Inhibition stands for how much of the control response was suppressed. A low value points to little suppression. What is called IC50 is the concentration that gives 50% inhibition. Take `CCOc1nc2ccc(C(=O)O)cc2n1Cc1ccc(-c2ccccc2-c2nn[nH]n2)cc1`: the Inhibition in the test with Rattus norvegicus [1] was determined as 34%; in the test on Rattus norvegicus [3], 50%. The results for the IC50 (in [2]; in the test listed under Oryctolagus cuniculus) were 930 nM and 1.9 nM, respectively.

For orientation: inhibition means the relative decrease from the control value, in per cent. Read a low inhibition as little suppression. In the case of `CCCOc1nc2cccc(C(=O)OCC)c2n1Cc1ccc(-c2ccccc2-c2nn[nH]n2)cc1`, in the test on Rattus norvegicus [4], the Inhibition is recorded as 93%. The same compound registered an inhibition in test [5] of 66%.

Regarding `CNc1nc2cccc(C(=O)O)c2n1Cc1ccc(-c2ccccc2-c2nn[nH]n2)cc1`, in [6], the inhibition was 28%. The compound also came in with an Inhibition in the test with Rattus norvegicus [7] of 49%.

On to `CCOc1nc2cc(C(=O)O)ccc2n1Cc1ccc(-c2ccccc2-c2nn[nH]n2)cc1`, for which the Inhibition in the test with Rattus norvegicus [1] and with Rattus norvegicus [3] was 4% in each case. Moreover, the IC50 in test [2] stood at 13000 nM; in the test listed under Oryctolagus cuniculus, 191 nM.

`CCOc1nc2c(C(=O)O)cccc2n1Cc1ccc(-c2ccccc2-c2nn[nH]n2)cc1`: the Inhibition is listed as 5% in the test with Rattus norvegicus [1] and 22% in the test on Rattus norvegicus [3]. The same compound returned an IC50 in the test listed under Oryctolagus cuniculus of 131 nM.

As for `Cc1nc2cccc(C(=O)O)c2n1Cc1ccc(-c2ccccc2-c2nn[nH]n2)cc1`, the Inhibition with Rattus norvegicus [8] is listed as 51%. Also, the inhibition in [5] turned out to be 50%.

For `CCNc1nc2cccc(C(=O)O)c2n1Cc1ccc(-c2ccccc2-c2nn[nH]n2)cc1`, the inhibition was 81% in test [6], 100% in test [10] and 100% in [5]. Besides, the Inhibition in the test on Rattus norvegicus [9] worked out at 85%.

Regarding `CCCCNc1nc2cccc(C(=O)O)c2n1Cc1ccc(-c2ccccc2-c2nn[nH]n2)cc1`, the inhibition in [6] stood at 38%; in test [10], 61%; in test [5], 52%. Also, the Inhibition in the test on Rattus norvegicus [11] is on record as 19%.

As for `CCCCc1nc2cccc(C(=O)O)c2n1Cc1ccc(-c2ccccc2-c2nn[nH]n2)cc1`, the inhibition in [6] is 49%; in test [12] it was 53%; in test [5], 80%. Besides, the Inhibition in the test with Rattus norvegicus [8] is 76%.

For the compound `CCc1nc2cccc(C(=O)O)c2n1Cc1ccc(-c2ccccc2-c2nn[nH]n2)cc1`, the inhibition in [6] is 79%; in test [12] it was 62%; in [10], 95%. This compound displayed an Inhibition in the test on Rattus norvegicus [13] of 96%.

Consider `CCOc1nc2cccc(C(=O)O)c2n1Cc1ccc(-c2ccccc2-c2nnn[nH]2)cc1`, for which the inhibition in test [6] is 100%; in [12], 92%; in [10], 100%; in [5], 100%. Moreover, the Inhibition in the test on Rattus norvegicus [1] and with Rattus norvegicus [14] was 100% each time. Further, the IC50 stood at 110 nM in test [2] and 0.2 nM in the test listed under Oryctolagus cuniculus.

For the compound `CNCc1nc2cccc(C(=O)O)c2n1Cc1ccc(-c2ccccc2-c2nn[nH]n2)cc1`, the Inhibition with Rattus norvegicus [15] was determined as 50%. Besides, the inhibition in test [6] is 42%. The IC50 in test [2] is 800 nM.

These data come from ChEMBL document CHEMBL1126750, “Nonpeptide angiotensin II receptor antagonists. Synthesis and biological activity of benzimidazolecarboxylic acids” (J Med Chem, 1993).
